# Assay results from the RNAGym collection of RNA variant scans (doi:10.1126/science.aae0568).
# Fewer inactive variants are shown than the library holds.
# B1: tRNA (parent)
# chain: GUUCCGUUGGCGUAAUGGUAACGCGUCUCCCUCCUAAGGAGAAGACUGCGGGUUCGAGUCCCGUACGGAACG
# Variants of: B1
# Assay: yeast fitness relative to wild type (ratio to wild type); higher = fitter; tRNA-Arg(CCU), competitive growth, 37 C, YPD
# Summary of the method: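 Start and end populations of a pooled competition were compared by 100-nucleotide paired-end sequencing of gene amplicons. The Saccharomyces cerevisiae strains carried tRNA-Arg(CCU) gene variants at the native genomic locus, synthesised with a 3% per-site mutation rate at 69 sites, and competed in YPD at 37°C for 24 hours in six parallel replicates. Darwinian fitness relative to wild type was based on the change in genotype frequencies. Genotypes required ≥ 100 starting reads, and estimates < 0.5 were set to 0.5.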
row,Variant,yeast fitness
1,GUUGCGUUGGCGUAAUGGUAGCGCGUCUCCCACCUAAGGAGAAGACUGCGGGUUCGAGUCCCGUACGGAACG [C4G A21G U32A],0.672
2,GUUGCGUUGGCGUAAUGGUAAGGUGUCUCCCUCCUAAGGAAAAGACUGCGGGUUCGAGUCCCGUACGGAACG [C4G C22G C24U G41A],≤ 0.5
3,GUUGCGUUGGCGUAAUGGUAACGCGUCUCCCUCCUAAGGAGAAGUCUGCGGGUUCGAGUCCCGUACGGAACG [C4G A45U],0.91
4,GUUGGGUUGGAGUAAUGGUAACGCGUCUCCCUCCUAAAGAGAAGACUGCGGGUUCGAGUCCCGUACGGAACG [C4G C5G C11A G38A],≤ 0.5
5,GUUGCGUUGGCGUAAUGGUAACGGGUCUCCCUCCUAAGGAGAAGACUGCGGGUUCGACUCCCGUACGGAACG [C4G C24G G58C],≤ 0.5
6,GUUGCGUUGGGGUAAUGGUAACGCGUCUCCCUCCUAAGGAGAAGACUGCAGGUUCGAGUCCCGUACGGAACG [C4G C11G G50A],≤ 0.5
7,GUUGCGUUGGAGUAAUAGUGACGCGUUUCCCUCCUAAGGAGAUGACUGGGGGUUCGAGUUCCGUACGAAACG [C4G C11A G17A A20G C27U A43U C49G C60U G68A],≤ 0.5
8,GUUGCGUUGGCGUAAUGGUACAGCGUGUCCCUCUUAAGGAGAAGACUGCGGGUUCAAGUCCCGUACCGAACG [C4G A21C C22A C27G C34U G56A G67C],≤ 0.5
9,GUUGUGUUGGCGUAAUGGUAACGCGUCUCCCUCCUAAGGAGAGGACUGCGGGUUCGAGUCCCGUACGGAACG [C4G C5U A43G],≤ 0.5
10,GUUGCGUUGGGGUAAUGGUAACGCGUCUCCGUCCUAAGGAGAAGACUACGGGUUAGAGUCCAGUACGGAACG [C4G C11G C31G G48A C55A C62A],≤ 0.5
11,GUUGCGUUGGAGUAAUGGUAACGCGUCUCCCGCCUGAGGAGAAGACUGCGGGUUCGAGUCCCGUACGGAACG [C4G C11A U32G A36G],≤ 0.5
12,GUUGCGUUGGCGUAAUGGUUACGCGUCUCCCUCCUAAGGAGAAGACUGCGGGUUCCAGUCCCGUACGGAACG [C4G A20U G56C],≤ 0.5
13,GUUGCGUUGGCGUAAUGGUAAUGCGUCUCACUCUUAACGAGAAGACUGCGGGUUCGAGUCCCGUACGGAACG [C4G C22U C30A C34U G38C],≤ 0.5
14,GUUGCGUUGGUGUUAUGGUAACACGUCUCCCUCCUAAGGAGAAGACUGCGGGUUCGAGUCCAGUACGGAACG [C4G C11U A14U G23A C62A],≤ 0.5
15,GUUGCGUUGGCGUAAUGGUAACGCGUCUCCCUCCUAAGGUGAAGACUGCGGGUUCGAGUCCCGUAGGGAACG [C4G A40U C66G],0.624
16,GUUGCGUUGGCGUAAUGGUAACGAGUCUCCCUCCUAAGGAGAAGAUUGCGGGUUCGAGUCCCGUACGGAGCG [C4G C24A C46U A70G],≤ 0.5
17,GUUGCGUUGGCGUAAUGGUAACGCGUCUCCCUCCUAAGGAGCAGACUGCAGGUUCGAGUCCCGUACGGAACG [C4G A42C G50A],≤ 0.5
18,GUUGAGUUGGCGUAAUGGUAACGCGUCGCCCUCCUAAGGAGAAGACUGCGGGUUCGAGUCCCGUACGGAACG [C4G C5A U28G],≤ 0.5
19,GUUGCGUUGGCGUAAUGGUAACGCGUCUCCCUCCUAAGGAGAAGGCUGCGGGUACGAGUCCCGUACGGAACG [C4G A45G U54A],≤ 0.5

row,Variant,yeast fitness
1,GUUGCGUUGGCGUAAUGGUAACGCGUCUCCCUCCUAUGGAGAAGACUGCGGGUUCGAGUCCCGUACGGAACG [C4G A37U],0.681
2,GUUGCGUUGGCGUAAUGGUAACGGGUCUCCCUCCUAAGGAGAAGACUGCGGGUUCGAGUCCCGUACGGAACG [C4G C24G],0.617
3,GUUGAGUUGGCGUAAUGGUAACGCGUAUCCCUCCUAAGGAGAAGACUGCGGGUUCGAGUCACGUACGGAACG [C4G C5A C27A C61A],≤ 0.5
4,GUUGCGUUGGCGUAAUGGUAACGGGUCUCCCUCCUAAGGACAAGACUGCGGGUUCGAGUCCCGUACGGAACG [C4G C24G G41C],≤ 0.5
5,GUUGCGUUGGCGUAAUGGUAACGUGUCUCCCUCCUAAGGAGCAGAAUGCGGGUACGAGUCCCGUACGGAACG [C4G C24U A42C C46A U54A],0.623
6,GUUGCGUUGGCGUAAUGGUAACGCGUCUCCCUCCUAAGGAGAAGACUGCGGGUUCGCGUCCCGUACGGAACG [C4G A57C],0.57
7,GUUGCGUUGGCGUAAUGGUAUCGCGUCUCCCUCCUAAGGAGAAGACUGCGGGUGCGAGUCCCGUACGGAACG [C4G A21U U54G],0.607
8,GUUGCGUUGGGGUAAUGGUAACGCGUCUCCCUCCUAAGGAGAAGACUGCGGGUUUGAGUCACGUACGAAACG [C4G C11G C55U C61A G68A],≤ 0.5
9,GUUGCGUUGGCGUAAUGGUAACGCGUCUCCCUCCUGAGGAGAAGACUGCGGGUUCGAGUCCCGUACGGAACG [C4G A36G],0.939
10,GUUGCGUUGGCGUAAUGGUAACGGAUCUCCCUCCAAAGGAGAAGACUGCGCGUUCGAGUCCCGUACGGAACG [C4G C24G G25A U35A G51C],≤ 0.5
11,GUUGCGUUGGCGUAAUGGUAAUGCGUUUCCCUCCUAAGGAGAAGACUGCGGGUUCGAGUCCCGUACGGAACG [C4G C22U C27U],0.657
12,GUUGAGUUGGCGUAAUGGAAACGGGUCUGCCUCCUAAGGAGAAGACUGCGGGUUCGAGUCCCGUAUGGAACG [C4G C5A U19A C24G C29G C66U],≤ 0.5
13,GUUGCGUUGGCGUAAUGGUAACGCGUCUCCCUCCUAUGGAGAAGACUGCGGGUUCGAGUUCCGUACGGAACG [C4G A37U C60U],≤ 0.5
14,GUUGUGUUGGCGUAAUGGUAACGCGUCUCCCUCCUAUGGAGAAGACUGCGGGUUCGAGUCCCGUACGGAACG [C4G C5U A37U],≤ 0.5
15,GUUGCGUUGGAGUAAUAGUGACGCGUUUCCCUCCUAAGGAGAUGACUGGGGGUUCGAGUCCCGUACGGAACG [C4G C11A G17A A20G C27U A43U C49G],≤ 0.5
16,GUUGCGUUGGCGUAAUGGUAACGCGUCUCCCUCCUAAGGAGGAGUCUGCGGGUUCGAGUCCCGUAUGGAACG [C4G A42G A45U C66U],0.659
17,GUUGCGUUGGAGUAAUGGUAACGCGUCUCCUUCCUAAGGCGAAGACUGCGGGUUCGAGUCCCGUACGGAACG [C4G C11A C31U A40C],≤ 0.5
18,GUUGCGUUGGCGUAAUGGUAAGGCGUCUCCCUCCUAAGGAGAAGACUGCGGGUUCGAGUCCCGAUCGGAACG [C4G C22G U64A A65U],≤ 0.5
19,GUUGCGUUGGCGUAAUGGUUACGCGUCUCCCUCCUAAGGAGAAGAUUGCGGGUUCGAGUCCCGUACGGAACG [C4G A20U C46U],0.614
